Results on one compound are retold here after ChEMBL document CHEMBL3808357, “Discovery of N-(3-((1-Isonicotinoylpiperidin-4-yl)oxy)-4-methylphenyl)-3-(trifluoromethyl)benzamide (CHMFL-KIT-110) as a Selective, Potent, and Orally Available Type II c-KIT Kinase Inhibitor for Gastrointestinal Stromal Tumors (GISTs)” (J Med Chem, 2016).

The source made the active and inactive calls. No cut-off for these calls is given here.

In series [1] the test system is Mast/stem cell growth factor receptor Kit (Homo sapiens), P10721 [V559D,V654A]. Kind of series: Inhibition of Tel-fused cKIT V559D/V654A double mutant (unknown origin) transfected in mouse BAF3 cells assessed as decrease in cell proliferation after 72 hrs by celltiter-glo/CCK8 assay. In kind it is cell-based. The essentials: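 Stable BaF3 lines made by retroviral transduction with mutagenized TEL-KIT MSCV vectors, puromycin selection 48 h, then gradual IL-3 withdrawal until IL-3-independent; grown in RPMI 1640 with 10% FBS. Cells at 1 to 3 × 10⁴ cells/mL exposed to a concentration series for 72 h; viability read by CellTiter-Glo luminescence or CCK-8 absorbance (450/655 nm); GI50 from triplicate testing.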
Chain of Mast/stem cell growth factor receptor Kit (Homo sapiens), P10721 [V559D,V654A] (P10721 whole entry V559D/V654A, the tested form may be a part): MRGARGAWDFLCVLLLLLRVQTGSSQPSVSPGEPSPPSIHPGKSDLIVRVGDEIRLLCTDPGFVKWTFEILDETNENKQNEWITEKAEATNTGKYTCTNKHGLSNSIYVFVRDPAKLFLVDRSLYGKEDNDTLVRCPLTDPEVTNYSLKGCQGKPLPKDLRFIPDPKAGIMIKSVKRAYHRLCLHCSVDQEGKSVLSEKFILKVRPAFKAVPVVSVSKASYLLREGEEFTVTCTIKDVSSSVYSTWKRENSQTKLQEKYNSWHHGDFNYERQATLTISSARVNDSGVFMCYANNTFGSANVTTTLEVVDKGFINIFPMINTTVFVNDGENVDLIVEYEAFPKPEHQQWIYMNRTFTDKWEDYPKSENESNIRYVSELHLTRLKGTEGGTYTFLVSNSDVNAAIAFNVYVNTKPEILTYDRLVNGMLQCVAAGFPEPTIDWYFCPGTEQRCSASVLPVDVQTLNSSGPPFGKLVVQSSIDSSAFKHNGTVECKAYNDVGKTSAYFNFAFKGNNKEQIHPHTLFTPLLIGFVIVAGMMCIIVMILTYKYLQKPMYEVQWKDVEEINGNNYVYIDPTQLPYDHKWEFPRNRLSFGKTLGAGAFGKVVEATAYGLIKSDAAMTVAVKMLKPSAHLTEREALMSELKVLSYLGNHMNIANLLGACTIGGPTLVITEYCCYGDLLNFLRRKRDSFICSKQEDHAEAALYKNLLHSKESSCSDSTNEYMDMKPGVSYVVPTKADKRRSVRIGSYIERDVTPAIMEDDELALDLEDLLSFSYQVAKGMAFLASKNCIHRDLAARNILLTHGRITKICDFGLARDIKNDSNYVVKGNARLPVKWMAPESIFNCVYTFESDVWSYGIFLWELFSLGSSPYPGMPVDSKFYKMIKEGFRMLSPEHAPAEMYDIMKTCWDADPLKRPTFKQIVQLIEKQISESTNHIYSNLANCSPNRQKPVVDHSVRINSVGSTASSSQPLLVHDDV
On the technique in general: Cellular ATP, detected with luciferase, serves as a proxy for viable cell number.

In the next series the test system is GIST882. Kind of series: Induction of apoptosis in human GIST882 cells assessed as caspase 3 cleavage up to 3 uM after 72 hrs by Western blot analysis. In kind it is functional, cell-based. (In general: Immunoblotting shows a protein as a band on a membrane.)
Series [2] deals with Mast/stem cell growth factor receptor Kit (Homo sapiens) (UniProt P10721). Kind of series: Inhibition of Tel-fused cKIT L567P mutant (unknown origin) transfected in mouse BAF3 cells assessed as decrease in cell proliferation after 72 hrs by celltiter-glo/CCK8 assay. The class given is cell-based.
Chain of Mast/stem cell growth factor receptor Kit (Homo sapiens) (P10721 whole entry, the tested form may be a part): as the sequence (P10721 whole entry V559D/V654A, the tested form may be a part) above, with D559V, A654V counted along it
Series [3] is described as follows: Oral bioavailability in Sprague-Dawley rat plasma at 10 mg/kg. The class given is ADME, organism-based. The essentials:
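Male Sprague–Dawley rats, 8 weeks old, six in total, fasted overnight; compound dissolved in 5% DMSO/40% PEG400/55% saline (1 mg/mL dosing solution), given iv or orally. About 0.2 mL jugular blood taken with heparin at 1 min–8 h (iv) or 5 min–24 h (oral); plasma separated at 2–8 °C and stored at −80 °C before analysis.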

Series [4] can be described thus: Antiproliferative activity against human BCR-ABL dependent MEG01 cells assessed as reduction in cell viability after 72 hrs by celltiter-glo/CCK8 assay. In kind it is functional. The note with it: MEG-01, 72 h.
Series [5] concerns the target Mast/stem cell growth factor receptor Kit (Homo sapiens) (UniProt P10721). Kind of series: Inhibition of cKIT in human GIST48B cells assessed as suppression of ERK phosphorylation at T202/Y204 up to 10 uM after 2 hrs by Western blot analysis. The class given is cell-based.
For series [6], the target named is Epithelial discoidin domain-containing receptor 1 (Homo sapiens, UniProt Q08345). Nature of the series: Inhibition of GST-tagged human DDR1 expressed in baculovirus after 1 hr by Z-lyte assay.
Chain of Epithelial discoidin domain-containing receptor 1 (Q08345 whole entry, the tested form may be a part): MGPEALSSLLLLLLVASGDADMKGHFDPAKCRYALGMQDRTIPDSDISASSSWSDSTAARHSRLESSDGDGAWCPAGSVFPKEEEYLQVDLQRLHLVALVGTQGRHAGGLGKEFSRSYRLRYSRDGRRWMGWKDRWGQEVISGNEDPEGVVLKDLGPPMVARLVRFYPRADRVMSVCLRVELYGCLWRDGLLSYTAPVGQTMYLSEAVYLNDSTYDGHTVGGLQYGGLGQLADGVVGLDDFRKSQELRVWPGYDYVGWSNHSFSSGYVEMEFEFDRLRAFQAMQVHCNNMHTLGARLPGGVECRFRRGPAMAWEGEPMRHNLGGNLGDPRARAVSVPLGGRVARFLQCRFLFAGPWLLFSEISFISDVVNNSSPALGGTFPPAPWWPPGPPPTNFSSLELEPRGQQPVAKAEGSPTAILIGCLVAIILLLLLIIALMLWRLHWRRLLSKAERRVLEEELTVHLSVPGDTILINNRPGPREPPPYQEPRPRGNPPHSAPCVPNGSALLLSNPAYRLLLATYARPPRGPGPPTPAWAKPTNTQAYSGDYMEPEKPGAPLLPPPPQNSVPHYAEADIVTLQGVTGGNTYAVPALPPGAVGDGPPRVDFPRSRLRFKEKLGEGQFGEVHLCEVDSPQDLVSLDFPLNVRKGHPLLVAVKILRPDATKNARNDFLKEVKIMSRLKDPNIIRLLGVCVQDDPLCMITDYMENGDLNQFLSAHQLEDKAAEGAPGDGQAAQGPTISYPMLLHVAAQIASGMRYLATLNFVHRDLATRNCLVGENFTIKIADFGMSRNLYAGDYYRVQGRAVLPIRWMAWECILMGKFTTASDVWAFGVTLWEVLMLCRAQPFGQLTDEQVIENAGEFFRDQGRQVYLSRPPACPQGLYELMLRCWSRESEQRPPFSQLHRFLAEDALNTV
The target of series [7] is Mast/stem cell growth factor receptor Kit (Homo sapiens) (UniProt P10721). Nature of the series: Inhibition of cKIT autophosphorylation at Y823 in human GIST882 cells up to 10 uM after 2 hrs by Western blot analysis. The class given is cell-based.

For `Cc1ccc(NC(=O)c2cccc(C(F)(F)F)c2)cc1OC1CCN(C(=O)c2ccncc2)CC1`, the concentration for 50% growth inhibition (GI50) (in general, the concentration at which growth is held to half of that of the control) in series [1] was 1050 nM; in series [2], 150 nM; in series [4] it was 7430 nM. The result in the series on GIST882 was Active. Moreover, in series [3], the bioavailability (commonly dose-corrected exposure relative to a reference, in per cent) was 36.1%. Also, in series [5], the inhibition entry was “inactive”. The IC50 – broadly, the concentration needed to halve the response being measured – in series [6] stood at 126 nM. Also, the inhibition entry in series [7] was “Active”.
